Assay results: PubChem BioAssay
Values without a mark were called inactive.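 How the source made its calls, unless noted: active means viability at or under a set limit in both replicates, limit being median viability minus 3 SD (cut at about 48% in these data, passing the limit was not always enough); inconclusive means at or under the limit in just one replicate; inactive means at or above the limit in both replicates.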

Experiment: HUVEC growth inhibition – cell-based, human, primary screen (AID 575;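 active means viability at or below 30% in both replicate assays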;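 further: 100% = median of untreated cell wells with 0.1% DMSO on each plate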)
Details: HUVEC proliferation, CellTiter-Glo luminescence, 72 h; at 10 µM; stronger effect = lower value
In short: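 System: primary human umbilical vein endothelial cells; Quantity: 1250 endothelial cells in each well; Buffer or medium: supplemented EBM, 2% fetal bovine serum; Doses: one dose, 10 µM final, 0.1% DMSO; Incubation: 72 h compound incubation; Technique: ATP-based CellTiter-Glo luminescent read; Evaluation: percent of median DMSO-control luminescence; Controls: vehicle and MePR control wells.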

Row | Compound | viability [%]
1 | CCC(c1nnnn1CCOC)N(Cc1ccc(C)cc1)Cc1cc2cc(OC)ccc2[nH]c1=O (stereo not given) | 71.9
2 | COc1ccccc1-c1nnc(SCc2ccccn2)n1C | 113
3 | CCCCOCCCNC(=O)c1ccccc1OCC | 108
4 | COCCOC(=O)C1=C(C)Nc2ncnn2C1c1ccc(F)cc1 (stereo not given) | 103
5 | CCCCOc1ccc(C(=O)Nn2cnnc2)cc1 | 84.5
6 | O=C(CNS(=O)(=O)c1ccc(Br)s1)N1CCN(c2ncccn2)CC1 | 122
7 | CCN(CC)CCCN(Cc1cc2cc(OC)ccc2[nH]c1=O)C(=O)Nc1ccccc1 | 65.8
8 | CN(C)CCCn1c(N)c(C#N)c2nc(C#N)c(C#N)nc21 | 66.9
9 | CCOC(=O)C(C)(C)Sc1nc2c(cnn2-c2ccc(C)cc2)c(=O)[nH]1 | 90.4
10 | COC(=O)c1ccc(CSc2nnc(-c3ccncc3)o2)o1 | 87.8
11 | CC1(C)Cc2nc3oc4c(N(CCO)Cc5ccccc5)ncnc4c3cc2CO1 | 92.5
12 | CCCCc1n[nH]c2c1C(=O)CC(C)(C)C2 | 102
13 | CCOc1ccc(NC(=O)C2CC(=O)N(C(C)C)C2)cc1 (stereo not given) | 114
14 | C=C(C)CSc1nnc(-c2cccc(S(=O)(=O)N(C)C)c2)n1-c1cc(OC)ccc1OC | 95.4
15 | N#Cc1c(NC(=O)c2ccc(Br)o2)n(-c2ccccc2)c2nc3ccccc3nc12 | 71.1
16 | CCCC(=O)Nc1cc(C)c(NC(=O)c2ccccn2)cn1 | 92.2
17 | CCOC(=O)c1sc2ncn(/N=C/N(C)C)c(=O)c2c1C | 114
18 | O=C(c1ccco1)N1CCN(C(=O)c2cc3c(s2)-c2ccccc2OC3)CC1 | 107
19 | Cn1c(-c2ccccc2)c(CCO)c2ccccc21 | 114
20 | CC(C)(C)OC(=O)N1CCCC1C(=O)N1CCc2ccccc21 (stereo not given) | 94.9

Row | Compound | viability [%]
21 | Fc1ccc(C(c2nnnn2Cc2ccco2)N2CCN(C3CCCCC3)CC2)cc1 (stereo not given) | 92.5
22 | Cc1c(C(=O)NCc2cccnc2)oc2ccc(S(=O)(=O)N3CCCCC3)cc12 | 65.6
23 | COc1ccc(-c2cc(C(=O)NCCc3ccccc3)no2)cc1OC | 92.3
24 | O=C(NCc1ccccc1)C1CCN(S(=O)(=O)N2CCCCCC2)CC1 | 109
25 | CC1(C)CC(=O)C(CC2=C(O)CC(C)(C)CC2=O)=C(O)C1 | 94.4
26 | Cn1c(=O)c2c(nc(SCC(=O)NCc3ccco3)n2C)n(C)c1=O | 87.1
27 | COc1ccc(-c2noc(-c3cc(Cl)ccc3Cl)n2)cc1OC | 94.9
28 | CCn1c(=O)cc(SCC(=O)NCCN2CCN(Cc3ccccc3)CC2)c2ccccc21 | 80.5
29 | CC(=O)Nc1cccc(NC(=O)c2oc3ccccc3c2C)c1 | 76.8
30 | CN1CCN(c2oc(COc3ccc(-c4ccccc4)cc3)nc2C#N)CC1 | 66.3
31 | Clc1ccc2nc(N3CCCCC3)[nH]c2c1 | 105
32 | CN1CCc2nc(SCC(=O)Nc3ccc(F)cc3)c(C#N)cc2C1 | 94.2
33 | CCCCC(=O)NCCc1ccc(S(N)(=O)=O)cc1 | 95.4
34 | Cc1onc(-c2c(Cl)cccc2Cl)c1C(=O)N1CCc2ccccc21 | 68.1
35 | Cc1ccc(S(=O)(=O)NCCCCC(NC(=O)OC(C)(C)C)C(=O)O)cc1 (stereo not given) (tested in a mixture with another compound) | 125
36 | N#CC1=C(N)SC(N)=C(C#N)C1c1ccc(C(F)(F)F)cc1 | 56.3
37 | C=Cn1c(C(=O)O)cc(CC)c1-c1ccccc1 | 100
38 | Cc1nc2cccc(C(=O)NC3CCCCC3)c2o1 | 98.6
39 | O=C(CCn1nc(-c2ccc(Cl)cc2)ccc1=O)N1CCN(c2ccccn2)CC1 | 101
40 | COc1ccc(-c2nnc(SCC#N)o2)cc1 | 107

Experiment: H69AR cell proliferation blockers – human, duplicate replicates, primary screen (AID 580);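 further: 100% = mean luminescence of untreated wells and 0% = no signal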
Details: H69AR lung tumor cells viability, ATP luminescence, 72 h; at 10 µM; stronger effect = lower value

Row | Compound | viability [%]
41 | CCC(c1nnnn1CCOC)N(Cc1ccc(C)cc1)Cc1cc2cc(OC)ccc2[nH]c1=O (stereo not given) | 72.5
42 | COc1ccccc1-c1nnc(SCc2ccccn2)n1C | 80.6
43 | CCCCOCCCNC(=O)c1ccccc1OCC | 87.8
44 | COCCOC(=O)C1=C(C)Nc2ncnn2C1c1ccc(F)cc1 (stereo not given) | 85.8
45 | CCCCOc1ccc(C(=O)Nn2cnnc2)cc1 | 89.5
46 | O=C(CNS(=O)(=O)c1ccc(Br)s1)N1CCN(c2ncccn2)CC1 | 94.6
47 | CCN(CC)CCCN(Cc1cc2cc(OC)ccc2[nH]c1=O)C(=O)Nc1ccccc1 | 77.7
48 | CN(C)CCCn1c(N)c(C#N)c2nc(C#N)c(C#N)nc21 | 90.1
49 | CCOC(=O)C(C)(C)Sc1nc2c(cnn2-c2ccc(C)cc2)c(=O)[nH]1 | 79.9
50 | COC(=O)c1ccc(CSc2nnc(-c3ccncc3)o2)o1 | 100
51 | CC1(C)Cc2nc3oc4c(N(CCO)Cc5ccccc5)ncnc4c3cc2CO1 | 86.2
52 | CCCCc1n[nH]c2c1C(=O)CC(C)(C)C2 | 96.9
53 | CCOc1ccc(NC(=O)C2CC(=O)N(C(C)C)C2)cc1 (stereo not given) | 99.7
54 | C=C(C)CSc1nnc(-c2cccc(S(=O)(=O)N(C)C)c2)n1-c1cc(OC)ccc1OC | 95.9
55 | N#Cc1c(NC(=O)c2ccc(Br)o2)n(-c2ccccc2)c2nc3ccccc3nc12 | 85.2
56 | CCCC(=O)Nc1cc(C)c(NC(=O)c2ccccn2)cn1 | 99.4
57 | CCOC(=O)c1sc2ncn(/N=C/N(C)C)c(=O)c2c1C | 100
58 | O=C(c1ccco1)N1CCN(C(=O)c2cc3c(s2)-c2ccccc2OC3)CC1 | 97
59 | Cn1c(-c2ccccc2)c(CCO)c2ccccc21 | 94.7
60 | CC(C)(C)OC(=O)N1CCCC1C(=O)N1CCc2ccccc21 (stereo not given) | 84.9

Row | Compound | viability [%]
61 | Fc1ccc(C(c2nnnn2Cc2ccco2)N2CCN(C3CCCCC3)CC2)cc1 (stereo not given) | 94.1
62 | Cc1c(C(=O)NCc2cccnc2)oc2ccc(S(=O)(=O)N3CCCCC3)cc12 | 70.5
63 | COc1ccc(-c2cc(C(=O)NCCc3ccccc3)no2)cc1OC | 89.9
64 | O=C(NCc1ccccc1)C1CCN(S(=O)(=O)N2CCCCCC2)CC1 | 96.7
65 | CC1(C)CC(=O)C(CC2=C(O)CC(C)(C)CC2=O)=C(O)C1 | 102
66 | Cn1c(=O)c2c(nc(SCC(=O)NCc3ccco3)n2C)n(C)c1=O | 93.5
67 | COc1ccc(-c2noc(-c3cc(Cl)ccc3Cl)n2)cc1OC | 107
68 | CCn1c(=O)cc(SCC(=O)NCCN2CCN(Cc3ccccc3)CC2)c2ccccc21 | 84.4
69 | CC(=O)Nc1cccc(NC(=O)c2oc3ccccc3c2C)c1 | 68.9
70 | CN1CCN(c2oc(COc3ccc(-c4ccccc4)cc3)nc2C#N)CC1 | 78.3
71 | Clc1ccc2nc(N3CCCCC3)[nH]c2c1 | 91.9
72 | CN1CCc2nc(SCC(=O)Nc3ccc(F)cc3)c(C#N)cc2C1 | 97
73 | CCCCC(=O)NCCc1ccc(S(N)(=O)=O)cc1 | 97.1
74 | Cc1onc(-c2c(Cl)cccc2Cl)c1C(=O)N1CCc2ccccc21 | 61.6
75 | Cc1ccc(S(=O)(=O)NCCCCC(NC(=O)OC(C)(C)C)C(=O)O)cc1 (stereo not given) (tested in a mixture with another compound) | 104
76 | N#CC1=C(N)SC(N)=C(C#N)C1c1ccc(C(F)(F)F)cc1 | 84.3
77 | C=Cn1c(C(=O)O)cc(CC)c1-c1ccccc1 | 106
78 | Cc1nc2cccc(C(=O)NC3CCCCC3)c2o1 | 93.1
79 | O=C(CCn1nc(-c2ccc(Cl)cc2)ccc1=O)N1CCN(c2ccccn2)CC1 | 91.1
80 | COc1ccc(-c2nnc(SCC#N)o2)cc1 | 103
